From ChEMBL document CHEMBL4513216, “Probing the Open Global Health Chemical Diversity Library for Multistage-Active Starting Points for Next-Generation Antimalarials” (ACS Infect Dis, 2020)

Assay: Toxicity liver stage against HepG2, at 10uM
Format: cell-based
Parameters: test concentration 10 uM, cell line HepG2-A16-CD81EGFP
Details: human, HepG2-A16-CD81EGFP cells; read-out: INHIBITION
Method in brief: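 Uninfected HepG2-A16-CD81EGFP cells, 3 × 10^3 per well, 1536-well, plated on prespotted compound at 10 μM final, parasite-free screening media added to match infected plates; puromycin 10 μM positive, DMSO 0.5% negative; run in parallel with 48 h PbLuc assay at 37 °C, 5% CO2; viability by CellTiter-Glo luminescence, normalized to controls.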

Row | SMILES | cytotoxicity at 10 µM [%]
1 | Cc1nc(NC(=O)c2c(-n3cnnn3)sc(C)c2C)sc1C | 2.13
2 | Cc1cc(C)nc(-n2nc(C)c3c2NC(=O)CSC3c2cnn(C)c2)n1 (stereo unspecified) | -36.5
3 | CC(C)Cn1ccc2c(NC(=O)c3n[nH]c4c3CCC4)cccc21 | 7.33
4 | Cc1cc(NC(=O)C(C)C)n(-c2nc(C)c(C)c(=O)[nH]2)n1 | 43.1
5 | Cc1cc(C(=O)N2CCN(c3nc4c(C(C)C)cccc4s3)CC2)no1 | 16.7
6 | CCc1c(C)nc(-n2nc(C3CC3)cc2NC(C)=O)[nH]c1=O | 30.3
7 | O=C1[C@H]2CN(C3CCOCC3)C[C@H]2CN1Cc1cccnc1 | -127
8 | O=C(c1cnccn1)N1C[C@@H]2[C@@H](C1)OCC(=O)N2CC1CCCC1 | 1.58
9 | O=C1CSC(c2ccc(O)cc2)c2sccc2N1 (stereo unspecified) | 5.31
10 | O=c1[nH]c2nc(NCC3CCCO3)ncc2c(=O)n1-c1ccc(F)cc1 (stereo unspecified) | -5.89
11 | CCN(CC)c1nc(Nc2cccc(C(C)O)c2)nc2ccccc12 (stereo unspecified) | 37.6
12 | CCCNc1cc(-c2c[nH]nc2C2CCN(C(=O)C3CCC3)C2)ccn1 (stereo unspecified) | 82
13 | CN1CCCC1c1cccc(Cc2ccc(F)cc2)n1 (stereo unspecified) | 4.3
14 | CCNC(=O)Nc1ccc(N2CCC(OC)CC2)c(C(F)(F)F)c1 | 20.4
15 | COc1ccc2c(c1)CCCN2C(=O)c1cccc(N(C)C)c1 | 62.8
16 | CCCOc1cccc(OCc2ccon2)c1 | -4.9
17 | COc1cccc(C(CO)NC(=O)NC(C)C)c1 (stereo unspecified) | 10.5
18 | CC(C)(C)C(=O)NCC(=O)NCC1CCCS1 (stereo unspecified) | 3.46
19 | COc1c(C2CCCN2CC(=O)N(C)Cc2ccco2)c(C)nn1C (stereo unspecified) | -3.13
20 | Cc1noc(C)c1CN(C)Cc1csc(-c2ccc(C(C)C)cc2)n1 | 54.8
21 | CCCn1nc2c(cc1=O)CN(c1ncnc3sccc13)CC2 | 49.4
22 | COc1ccc(CN(Cc2cc(C)no2)C2CC2)cc1 | -3.71
23 | COCCCSc1ccc(NCc2scnc2C)cc1 | 55.3

Row | SMILES | cytotoxicity at 10 µM [%]
24 | CC(C)c1ccc(OCCNC(=O)c2ccoc2)cc1 | -1.92
25 | Cc1ncsc1C(=O)OCC1CCN(c2ccccc2)C1 (stereo unspecified) | 27.5
26 | Cc1ccc(NCc2ccc(C#N)cc2)c(CN(C)C)c1 | -3.07
27 | Fc1cc(CN2CCOC3(CCOCC3)C2)ccc1OC(F)F | -11.9
28 | CCc1nc(C)c(C(=O)NCCNc2ncnc3sccc23)s1 | 41.1
29 | O=C(NC1CC1)C1CCN(c2cccc(C(F)(F)F)n2)CC1 | 5.17
30 | OC(CN1CCN(CC2CCCCC2)CC1)c1ccccc1 (stereo unspecified) | 1.53
31 | CC1CCN(C(=O)C2CCCN(C(=O)Nc3ccccn3)C2)CC1 (stereo unspecified) | -2.98
32 | COCc1nc2cc(NCc3ccc(CO)o3)ccc2o1 | -16.2
33 | Cc1cc(NC(=O)C2CN(Cc3ccccc3)CCO2)ccn1 (stereo unspecified) | 54.9
34 | COC(=O)C(C)(C)NC(=O)c1cnc(Cc2ccc(F)cc2)s1 | -0.538
35 | Cc1cc(S(=O)(=O)N2CCCN3CCCC3C2)ccc1F (stereo unspecified) | 17
36 | Cc1nnc(NCC2(c3ccccc3)CCC2)c(C#N)c1C | 19.9
37 | CC(C)(C)n1ncc2c1CCCC2NCc1ccc2c(c1)OCCO2 (stereo unspecified) | 1.7
38 | CCc1nc(CN2CCCN(c3ncnc4sccc34)CC2)no1 | 59.9
39 | CCCNC(=O)CNc1ccc2c(c1)N(C(=O)OC(C)(C)C)CCC2 | 13
40 | CC(C)CN1CCC(NC(=O)c2ccc(Cl)cc2Cl)CC1 | -8.33
41 | CCC(CNC(=O)NC1CCN(C)CC1)Oc1ccccc1Cl (stereo unspecified) | 5.47
42 | Cc1cc(S(=O)(=O)Nc2onc(C)c2C)sc1C | 5.54
43 | CN(Cc1ccccn1)C(CO)c1cccc(Br)c1 (stereo unspecified) | -6.12
44 | Cc1ccc(SC2CCCC2)c(C(=O)NCCO)c1 | -45.3
45 | O=C(Cn1cnc2ccccc2c1=O)Nc1cc(C2CC2)n[nH]1 | 49.4
46 | c1ccc2c(NCC3(N4CCOCC4)CCSC3)ncnc2c1 (stereo unspecified) | 57

Row | SMILES | cytotoxicity at 10 µM [%]
47 | O=C(CCCn1ccnc1)NC1CCCN(c2ccccc2Cl)C1 (stereo unspecified) | 4.86
48 | N#Cc1ccc(CN(CC(N)=O)C2CCCC2)c(Br)c1 | 30.1
49 | Cc1nc(CN2CCCC(Nc3ncnc4ccccc34)C2)no1 (stereo unspecified) | 50
50 | COc1ccc(-c2nc(CN3CC(n4cc(C)cn4)C3)no2)cc1 | -14.9
51 | COc1cc(N2CCC3(CCN(Cc4cccnc4)C3=O)C2)ncn1 (stereo unspecified) | -107
52 | O=S(=O)(c1ccccc1)N1CCC2(CCCN2Cc2ccc(Cl)cc2)C1 (stereo unspecified) | -66.3
53 | COc1ccc2[nH]cc(-c3ccnc(NC4CCCC4)n3)c2c1 | -6.33
54 | c1cc(-c2c[nH]nc2C2CCCCC2)nc(N2CCCCCC2)n1 | 8.07
55 | O=c1[nH]c(NCc2cccc(OC(F)F)c2)nc2c1CCNC2 | 2.47
56 | OC1(CN2CCC(Oc3cccc(C(F)(F)F)c3)CC2)CCNC1 (stereo unspecified) | 1.05
57 | O=C(O)C1CC2(CCN(c3nccc4ccccc34)CC2)CN1 (stereo unspecified) | -2.65
58 | c1ccc(-c2cnn3cc(CN4CCC5(CCO5)CC4)cnc23)cc1 | 1.64
59 | CCc1cc(N2CCC(n3cc(C(=O)NC4CC4)nn3)CC2)ncn1 | 27.7
60 | CC1(c2ccccc2)CCCN(Cc2cncn2C2CCCC2)C1 (stereo unspecified) | 16.3
61 | Clc1ccccc1-c1cc(CNc2ncnc3c2CCNCC3)no1 | 24.6
62 | CCO[C@H]1C[C@@H](O)C12CCN(C(=O)CC(F)(F)F)CC2 | -6.36
63 | CC(C)CN1CCCC1c1ccc(C(=O)Nc2cccnc2)s1 (stereo unspecified) | -6.79
64 | Cc1cc(CN2CCCC2)cc(Oc2nc(C)cnc2C)c1 | -2.54
65 | O=C(NCc1nc(NC2CCCC2)c2cc(Cl)ccc2n1)c1ccoc1 | -2.99
66 | N[C@@H]1c2ccccc2C2(CCN(c3ncccc3C(F)(F)F)CC2)[C@H]1O | 0.106
67 | c1ccc(OCCNc2ncnc3sc4c(c23)CCNC4)cc1 | 45.4
68 | Cc1ccc(-c2cc(CNc3ncnc4c3CCNCC4)no2)cc1 | 13
69 | COc1ccccc1CCN[C@@H]1c2ccccc2C2(CCNCC2)[C@H]1O | 5.79

Row | SMILES | cytotoxicity at 10 µM [%]
70 | O=C(NC1CC1)c1ccnc(N2CCOC(c3ccc(Cl)c(Cl)c3)C2)c1 (stereo unspecified) | 14
71 | O=C(O)c1cccnc1CN(Cc1ccsc1)C1CC1 | 3.7
72 | CC(C)c1nccn1Cc1cc(C(=O)NCC(F)(F)F)n[nH]1 | 3.73
73 | COc1ccc(-c2cc(CNc3ncnc4c3CCNCC4)no2)cc1 | 13.1
74 | CC(C)(CO)Nc1ccc(-c2nc(-c3ccccc3F)no2)cn1 | 9.62
75 | COc1ccc(C(=O)C2CCCN(c3cc(OC)ncn3)C2)c(C)c1 (stereo unspecified) | 48
76 | CC(Nc1ncnc2c1CCNC2)c1ccc2c(c1)CCCC2 (stereo unspecified) | 42
77 | CC(C)=CCC1(CO)CCCN(S(=O)(=O)N2CCCC2)C1 (stereo unspecified) | -3.38
78 | Cc1cc(NC(=O)c2ccc(CN3CC[C@H](O)C3)cc2)ccc1F | 4.5
79 | CCOC(=O)N1CCN(c2nc(CCN)nc3sc(C)c(C)c23)CC1 | -43.4
80 | Clc1ccc2nc(N3CCC(NCCCC4CCOC4)CC3)sc2c1 (stereo unspecified) | 4.1
81 | Cc1cc(O)ccc1-c1cc(-c2cnn(C)c2C2CC2)c(C#N)c(N)n1 | 40.2
82 | Fc1ccccc1OC1CCN(CCn2cc3ccccc3n2)CC1 | 9.25
83 | COc1cccc(-c2noc3c2CN(c2ncnc4c2CCC4)CC3)c1 | 51
84 | O=C1NCCN1C1CCN(Cc2nc(-c3ccc(F)cc3)no2)CC1 | 44.1
85 | COc1ccc(-c2noc(CN3CC(n4cc(C)cn4)C3)n2)cc1 | -5.97
86 | COc1ccc(OCCN2CCC(N3CCNC3=O)CC2)cc1 | 29.5
87 | Cc1cc(C(=O)N2CCc3nnc(N)cc3C2)c(C)n1-c1ccccc1 | 0.591
88 | CCOc1ncccc1NC(=O)N1CCN(c2cccc(C)c2C)CC1 | 81.2
89 | CC(C)c1n[nH]c(C(=O)Nc2ccnn2C(C)C)c1Br | 13.8
90 | NC1CCc2nc(-c3ccncc3)nc(Nc3cccc(F)c3)c2C1 (stereo unspecified) | 26.4
91 | Cc1noc(C)c1CN1CCn2cc(CNc3ccccn3)nc2C1 | -1.38
92 | COCC1CN(Cc2ccc(OC)cc2)Cc2nn(C)cc21 (stereo unspecified) | 0.976

Row | SMILES | cytotoxicity at 10 µM [%]
93 | Cc1noc(C)c1CN1C[C@@H]2CC(F)(F)C[C@@H]2C1 | -2.58
94 | Cc1cccc(CNC(Cc2ccsc2)c2nc(C)c(C)s2)n1 (stereo unspecified) | -0.52
95 | O=C(Nc1ccccc1)c1ccc2c(c1)C1(CCCCC1)CN2 | -31.5
96 | Clc1cccc(C[C@@H]2NCCC[C@@H]2Nc2cccc(Cl)c2)c1 | 86
97 | COc1cccc(CN(Cc2ccco2)Cc2[nH]cnc2C)c1 | 3.77
98 | Cc1ccc(-c2ccc(C3CNCCO3)nc2)cc1 (stereo unspecified) | -5.3
99 | Cc1noc(C)c1CN1CCc2ncnc(-c3ccncc3)c2CC1 | -87
100 | Cn1ncc2c1CCCC2NCc1cccc(C(F)(F)F)c1 (stereo unspecified) | -8.25
101 | CC(C)NC(=O)N1CCc2onc(C(=O)NCCN(C)C)c2C1 | 0.0529
102 | Fc1ccc2c(c1)C1(CCNCC1)CC2NC1CC1 (stereo unspecified) | -117
103 | CN1C(=O)C2(CCN(CC3CCC3)C2)c2ccccc21 (stereo unspecified) | -71.3
104 | O=C([C@H]1C[C@@H]2CCN(c3cccc(F)c3)C[C@H]2O1)N1CCCC1 | 1.99
105 | Cc1ccc(N2CC[C@H]3O[C@@H](C(=O)N4CCCO4)CC[C@H]32)nn1 | 0.908
106 | O=c1c2sccc2nc2n1CCN(Cc1ccccc1C(F)(F)F)CC2 | -9.31
107 | O=C(CC1CC1)NC[C@]12COC[C@H]1CN(c1ncccn1)C2 | -142
108 | O=C(NCCN1CCOCC1)c1ccnn1-c1ccc2ccccn12 | 10.9
109 | COCCN1CCCCC12CC(=O)N(c1ccccc1OC)C2 (stereo unspecified) | -92.6
110 | FC1(F)CCN(Cc2cccnc2)CC12CCN(c1ccccc1)C2 (stereo unspecified) | -84.5
111 | Cc1ccccc1SC1CCN(C(=O)C2[C@H]3CNC[C@@H]23)CC1 (stereo partly specified) | -10.1
